Shown are actives, neighbours in structure and some others; about 1.2% of the full set was active somewhere.
proCasp7 act – procaspase-7 activators, primary screen, counter-screen for procaspase-3 activator project, biochemical, absorbance, HTS, human; Caspase-7 (Homo sapiens), P55210; recombinant procaspase-7, Ac-DEVD-pNA absorbance 405 nm; D23A/D198A/D206A triple mutant, cannot self-cleave; scale: DMSO 0, 5 µM enzyme 100; activation, % at 8.5 µM; hit rate 0.093% among 330,000; AID 463210, 2010;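 active = percent activation above the screen-wide mean plus 3 SD, cut at about 25% in these data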
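Assay system: Uncleavable procaspase-7 mutant enzyme / Input: 2 µM procaspase-7 mutant as dispensed / Dosing: single nominal 8.5 µM compound dose, 0.8% DMSO final / Timing: 1 h enzyme–compound preincubation and 2 h substrate reaction, both 25 °C / Detection: p-Nitroaniline absorbance at 405 nm, read at 0 and 120 min / Replication: singlicate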
PP5 inh – PP5 phosphatase inhibitors, primary screen, biochemical, fluorescence; Serine/threonine-protein phosphatase 5 (Homo sapiens), P53041; purified PP5c, OMFP substrate fluorescence; inhibition, % at 6.7 µM; hit rate 0.18% among 320,000; AID 1987, 2009;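 active = inhibition above the campaign's mean inhibition across all tested compounds plus 3 SD, cut at about 9.5% in these data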
PP1 inh – PP1-alpha phosphatase inhibitors, primary screen, counter-screen for PP5 inhibitor project, biochemical, fluorescence, OMFP substrate, single point. purified PP1alpha. inhibition, % at 6.7 µM. hit rate 0.9% among 320,000;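 active = inhibition above the mean inhibition of all tested compounds plus 3 SD, computed separately for each screening campaign, cut at about 15% in these data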
Target sequence (P62136 whole entry, looked up): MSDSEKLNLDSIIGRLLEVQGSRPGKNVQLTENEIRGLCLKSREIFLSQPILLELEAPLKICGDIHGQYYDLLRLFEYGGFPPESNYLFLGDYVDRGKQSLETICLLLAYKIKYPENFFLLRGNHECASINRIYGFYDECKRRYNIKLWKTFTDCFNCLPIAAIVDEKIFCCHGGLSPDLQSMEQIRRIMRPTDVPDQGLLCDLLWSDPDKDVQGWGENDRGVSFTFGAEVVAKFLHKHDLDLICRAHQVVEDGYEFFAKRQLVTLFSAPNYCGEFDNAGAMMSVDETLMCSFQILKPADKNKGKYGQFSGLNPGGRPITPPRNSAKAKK
proCasp3 act – activators of human procaspase-3 D3A mutant, primary screen, biochemical, absorbance, PC-3 D3A mutant, single concentration; Caspase-3 (Homo sapiens), P42574; recombinant procaspase-3 D3A, Ac-DEVD-pNA absorbance 405 nm; activation, % at 8.5 µM; hit rate 0.11% among 330,000; AID 463141, 2010;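 active = activation above the mean of all tested compounds plus 3 SD, cut at about 21% in these data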
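Assay system – Procaspase-3 D3A mutant, all three cleavage aspartates alanine · Controls – DMSO-only low control, 5 µM PC-3 D3A high control · Schedule – 1 h compound preincubation, 2 h substrate hydrolysis at 25 °C · Signal – 405 nm absorbance of p-nitroaniline, reads at 0 and 120 min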
PP1 confirm – PP1 phosphatase inhibitors, confirmation, biochemical, fluorescence, OMFP substrate, triplicate; hit rate 52% among 1,900; purified PP1alpha; shares compounds with PP1 inh; inhibition, % at 6.7 µM;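 active = mean PP1 inhibition above a set limit taken from the earlier primary screen, cut at about 15% in these data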
PP5 counter – PP5 phosphatase inhibition by PP1 hits, confirmation, counter-screen for PP1 inhibitor project, biochemical, fluorescence, triplicate; shares compounds with PP1 inh; inhibition, % at 6.7 µM; hit rate 4% among 1,900; purified PP5c, OMFP fluorescence;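 active = mean PP5 inhibition over triplicate wells above about 9.5% taken from the earlier PP1 screen, limit read from the data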
Hits are given with their value; 0 = inactive; - = no result given.

SMILES | proCasp7 act | PP5 inh | PP1 inh | proCasp3 act | PP1 confirm | PP5 counter
COc1ccccc1-c1nc(SCC(=O)NCc2ccco2)c2c(=O)n(C)c(=O)n(C)c2n1 | 0 | 0 | 0 | 0 | - | -
C=CCn1c(C)cc(C(=O)COC(=O)CNC(=O)c2ccccc2)c1C | 0 | 0 | 0 | 0 | - | -
O=C(Nc1nnc(C2CC2)s1)c1ccc(Cl)c(S(=O)(=O)N2CCc3ccccc3C2)c1 | 0 | 0 | 20.5 | 0 | 21.3 | 0
CCCC[C@@H]1CNCCN1CC1(c2ccccc2)CC1 | 0 | 0 | 0 | 0 | - | -
CC1=NN(c2nc3ccccc3[nH]2)C(=O)/C1=C/N(C)C | 0 | 0 | 23.3 | 0 | 0 | 0
C=CCSc1nnc(NC(=O)c2c(CC)noc2C)s1 | 0 | 0 | 0 | 0 | - | -
COc1cccc(NC(=O)CN(C)C(=O)c2cccc(S(=O)(=O)Nc3ccccc3OC)c2)c1 | 0 | 0 | 0 | 0 | - | -
Cc1cc(N2C(=O)C(O)=C(C(=O)c3ccc(C)o3)C2c2cccc(Oc3ccccc3)c2)no1 (stereo unspecified) | 0 | 0 | 29 | 0 | 29 | 0
COc1cc([N+](=O)[O-])cc(/C=N/NC(=O)C(O)(c2ccccc2)c2ccccc2)c1O | 0 | 0 | 20.1 | 0 | 0 | 0
CCCOc1ccc(C2C(C(=O)c3ccc(C)o3)=C(O)C(=O)N2Cc2ccco2)cc1 (stereo unspecified) | 0 | 0 | 27 | 0 | 39 | 0
CCN(CC)S(=O)(=O)c1cccc(C(=O)N/N=C/c2ccc(O)c(O)c2O)c1 | 0 | 0 | 20.1 | 0 | 32.9 | 0
COc1ccc(C(=O)c2sc3nc(-c4ccccc4)ccc3c2N)cc1 | 0 | 0 | 0 | 0 | - | -
Cc1cc(C)c2c(N)c(C(=O)Nc3ccccc3Br)sc2n1 | 0 | 0 | 0 | 0 | - | -
Cc1cccc(N2CCN(C(=O)CC(NC(=O)c3ccccc3)c3ccccc3)CC2C)c1 (stereo unspecified) | 0 | 0 | 20 | 0 | 0 | 0
COc1ccc(/C=C2/SC(=O)N(CCC(=O)Nc3ccc(C)cc3)C2=O)cc1OC | 0 | 0 | 0 | 0 | - | -
CCCCCCN1C(=O)C(O)=C(C(C)=O)C1c1ccc(Cl)cc1 (stereo unspecified) | 0 | 0 | 22.6 | 0 | 17.6 | 0

Source: PubChem BioAssay
